Columns and labels:
[1] = Partition coefficient (logP); assay type: physicochemical; settings: octanol/water
In short: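 Lipophilicity (log P) measured by 1-octanol-coated reversed-phase HPLC. The mobile phase is pH 7.4 PBS saturated with 1-octanol, run on RP-18 or C-18 packing. A second system is linked to the first through overlapping series. For the most lipophilic analogues that could not be detected, log P is calculated from Free-Wilson-derived substituent constants assuming additivity.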

[2] = Statistical significance, p values as compared to positive control by students t-test; NS=Not significant; assay type: ADME
In short: (§1)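 Same arachidonic acid ear-edema model: 2 mg total topical dose in acetone, given 60 min before arachidonic acid, with 8 animals per group. Edema is measured by ear plug weight 1 h after arachidonic acid. p values come from Student's t-test against the concurrent arachidonic acid positive control. Thresholds are given as + (≤0.05) and so on.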

[3] = tested on: Mus musculus; test: Compound was tested for inhibition of arachidonic acid induced mouse ear edema at 2 mg of dose; assay type: functional
In short: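 Mouse ear edema induced by arachidonic acid (dissolved in acetone at 100 mg/mL). Test agent is applied topically in acetone, 2 mg/0.02 mL per total dose, 60 min before arachidonic acid. Ear edema is read 1 h later as the weight gain of an 8-mm-diameter ear plug. It is compared with acetone-only and arachidonic acid-only controls run in the same experiment. n = 8 per group; percent inhibition is reported as mean.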

[4] = Statistical significance (p value) compared to positive control by Students t-test; assay type: ADME; in short: as §1

SMILES	logP [1]	Significance [2]	Significance [4]	Significance ([4]; read-out: Significance)	Inhibition [3]
CC(=O)Oc1c(Oc2ccccc2)c(Oc2ccccc2)c(OC(C)=O)c2cc(Cl)ccc12	5.6	Not Active	–	–	5%
CCC(=O)Oc1c(OC)c(OC)c(OC(=O)CC)c2cc(C)c(C)cc12	4.2	–	<= 0.001	–	26%
CC(C)C(=O)Oc1c(Oc2ccccc2)c(Oc2ccccc2)c(OC(=O)C(C)C)c2cc(Cl)ccc12	7.7	Not Active	–	–	0%
CCC(=O)Oc1c(Oc2ccccc2)c(Oc2ccccc2)c(OC(=O)CC)c2cc(Cl)ccc12	6.6	Not Active	–	–	-15%
COc1c(OC)c(OC(C)=O)c2cc(Br)ccc2c1OC(C)=O	3.39	–	<= 0.001	–	42%
CCCC(=O)Oc1c(OC)c(OC)c(OC(=O)CCC)c2cc(Cl)ccc12	5.5	–	<= 0.001	–	58%
CCCC(=O)Oc1c(Oc2ccccc2)c(Oc2ccccc2)c(OC(=O)CCC)c2cc(Cl)ccc12	7.7	Not Active	–	–	-5%
COc1c(OC)c(OC(C)=O)c2cc(C#N)ccc2c1OC(C)=O	2.28	Not Active	–	–	7%
CCC(=O)Oc1c(OC)c(OC)c(OC(=O)CC)c2cc(Cl)ccc12	4.3	–	<= 0.001	–	49%
O=C(Oc1c(Oc2ccccc2)c(Oc2ccccc2)c(OC(=O)c2ccccc2)c2cc(Cl)ccc12)c1ccccc1	8.7	Not Active	–	–	-1%
CC(=O)Oc1c(OC(C)C)c(OC(C)C)c(OC(C)=O)c2cc(Cl)ccc12	4.6	–	<= 0.001	–	19%
CCCCOc1c(OCCCC)c(OC(C)=O)c2cc(Cl)ccc2c1OC(C)=O	5.9	–	<= 0.01	–	23%
COc1c(OC)c(OC(=O)c2ccccc2)c2cc(Cl)ccc2c1OC(=O)c1ccccc1	6.7	–	<= 0.05	–	18%
COc1ccc2c(OC(C)=O)c(OC)c(OC)c(OC(C)=O)c2c1	2.39	–	<= 0.001	–	53%
CCC(=O)Oc1c(OC)c(OC)c(OC(=O)CC)c2cc(OC)ccc12	3.28	–	<= 0.01	–	49%
CCCOc1c(OCCC)c(OC(=O)CC)c2cc(Cl)ccc2c1OC(=O)CC	6.4	–	<= 0.001	–	30%
CCOc1c(OCC)c(OC(=O)CC)c2cc(Cl)ccc2c1OC(=O)CC	5.2	–	<= 0.001	–	50%
CCCOc1c(OCCC)c(OC(C)=O)c2cc(Cl)ccc2c1OC(C)=O	5.2	–	<= 0.001	–	50%
CC(C)Oc1c(OC(C)C)c(OC(=O)C(C)(C)C)c2cc(Cl)ccc2c1OC(=O)C(C)(C)C	7.9	–	<= 0.001	–	26%
CCOc1c(OCC)c(OC(=O)C(C)(C)C)c2cc(Cl)ccc2c1OC(=O)C(C)(C)C	7.4	–	<= 0.001	–	19%
CCCOc1c(OCCC)c(OC(=O)C(C)(C)C)c2cc(Cl)ccc2c1OC(=O)C(C)(C)C	8.5	–	<= 0.05	–	16%
CSc1c(SC)c(OC(C)=O)c2cc(Cl)ccc2c1OC(C)=O	–	Not Active	–	–	-2%
CCOc1c(OCC)c(OC(C)=O)c2cc(Cl)ccc2c1OC(C)=O	4	–	<= 0.001	–	38%
CCCC(=O)Oc1c(OC)c(OC)c(OC(=O)CCC)c2ccccc12	4.64	–	<= 0.001	–	59%
CCC(=O)Oc1c(OC)c(OC)c(OC(=O)CC)c2ccccc12	3.44	–	<= 0.01	–	33%

Now from value to compound, other results behind:

logP [1]	Significance [2]	Significance [4]	Significance ([4]; read-out: Significance)	SMILES	Inhibition [3]
2	Not Active	–	–	COc1c(OC)c(OC(C)=O)c2c(NC(C)=O)cccc2c1OC(C)=O	6%
3.16	Not Active	–	–	COc1c(OC)c(OC(C)=O)c2c(Cl)cccc2c1OC(C)=O	11%
3.44	–	<= 0.001	–	CCC(=O)Oc1c(OC)c(OC)c(OC(=O)CC)c2c(OC)cccc12	57%
2.43	–	<= 0.01	–	COc1c(OC)c(OC(C)=O)c2c(OC)cccc2c1OC(C)=O	47%
6.1	Not Active	–	–	COc1c(OC)c(OC(=O)C(C)(C)C)c2c(C)cccc2c1OC(=O)C(C)(C)C	10%
3.9	–	<= 0.001	–	CCC(=O)Oc1c(OC)c(OC)c(OC(=O)CC)c2cc(C)ccc12	39%
4.61	–	<= 0.001	–	COc1c(OC)c(OC(=O)C(C)C)c2ccccc2c1OC(=O)C(C)C	53%
2.39	–	<= 0.05	–	COc1c(OC)c(OC(C)=O)c2ccccc2c1OC(C)=O	19%
5	Not Active	–	–	COc1c(OC)c(OC(=O)C(C)C)c2c(C)cccc2c1OC(=O)C(C)C	12%
3.9	–	<= 0.01	–	CCC(=O)Oc1c(OC)c(OC)c(OC(=O)CC)c2c(C)cccc12	24%
6.1	Not Active	–	–	COc1c(OC)c(OC(=O)C(C)(C)C)c2c(Cl)cccc2c1OC(=O)C(C)(C)C	6%
2.86	–	<= 0.001	–	COc1c(OC)c(OC(C)=O)c2cc(C)ccc2c1OC(C)=O	40%
5.6	–	<= 0.01	–	COc1c(OC)c(OC(=O)C(C)(C)C)c2c(OC)cccc2c1OC(=O)C(C)(C)C	29%
5.4	–	<= 0.01	–	COc1c(OC)c(OC(=O)C(C)C)c2cc(Cl)ccc2c1OC(=O)C(C)C	23%
7.5	–	<= 0.01	–	CCCOc1c(OCCC)c(OC(=O)C(C)C)c2cc(Cl)ccc2c1OC(=O)C(C)C	28%
2.75	–	<= 0.001	–	COc1c(OC)c(OC(C)=O)c2cc(F)ccc2c1OC(C)=O	40%
5.3	–	<= 0.001	–	COc1c(OC)c(OC(=O)C(C)C)c2cc(C)c(C)cc2c1OC(=O)C(C)C	21%
2.8	–	–	< 0.001	COc1c(OC)c(OC(C)=O)c2c(C)cccc2c1OC(C)=O	22%
3.14	–	<= 0.001	–	COc1c(OC)c(OC(C)=O)c2cc(C)c(C)cc2c1OC(C)=O	19%
4.2	–	<= 0.001	–	COc1c(OC)c(OC(C)=O)c2c(Sc3ccccc3)cccc2c1OC(C)=O	42%
6.4	–	<= 0.05	–	CCOc1c(OCC)c(OC(=O)C(C)C)c2cc(Cl)ccc2c1OC(=O)C(C)C	11%
2.51	–	<= 0.01	–	COc1c(OC)c(OC(C)=O)c2c(C#N)cccc2c1OC(C)=O	24%

From ChEMBL document CHEMBL1123347, “Topical nonsteroidal antipsoriatic agents. 1. 1,2,3,4-Tetraoxygenated naphthalene derivatives” (J Med Chem, 1986)
